Assays:
PBMC [1] = test: Cellular uptake in PHA/IL-2-stimulated human PBMC at 10 uM assessed as TFV-diphosphate after 24 hrs by MS/MS analysis; assay type: ADME, cell-based
In short: (§1)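 PHA-stimulated (4 μg/ml PHA, 48 to 72 h; 20 U/ml rhIL-2) human PBMCs at 2 × 10^6 cells/ml in RPMI 1640 with 15% FBS, given tenofovir or prodrug (final 0.01 to 10 μM) for 24 h at 37°C. Cells washed three times in cold 0.9% NaCl, counted, and 1 × 10^7 cell aliquots pelleted. TFV, TFV-MP and TFV-PP were separated by ion-pairing reverse-phase LC and detected by positive-ion electrospray MS. Output is pmol per 10^6 cells.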

[2] = Cytotoxicity against human ME180 cells after 24 hrs by XTT assay; assay type: cell-based; settings: me-180, 24 h
In short: (§2)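 Six-concentration growth-inhibition test: 10 to 0.032 μM for the prodrug and TDF, up to 100 μM for TFV, with Triton X-100 run in parallel. Cell lines were split 1:2 the day before and seeded at 5 × 10^3 to 2 × 10^4 cells/well, with adherent lines left overnight. Dendritic cells were derived with GM-CSF/IL-4 for 7 days, then LPS 10 ng/ml for 2 days. Viability was read by XTT.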

PBMC [3] = test: Cytotoxicity against PHA/IL-2-stimulated human PBMC after 24 hrs by XTT assay; assay type: cell-based; in short: as §2
[4] = system: Human immunodeficiency virus 1; test: Antiviral activity against HIV1 7303-3 harboring reverse transcriptase 41L/44D/67N/69D/118I/210W/215Y mutant gene infected in human PBMC by ELISA; assay type: functional, organism-based; settings: Human immunodeficiency virus 1, 7303-3
In short: (§3)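 Fresh PBMCs pooled from at least two HIV- and HBV-seronegative donors, stimulated with PHA 4 μg/ml for 48–72 h and kept in rhIL-2 20 U/ml. Seeded at 5 × 10^4 cells/well and infected with RT-mutant HIV-1 clones at MOI ~0.1. Nine compound concentrations, triplicate wells, 7-day incubation. EC50 reported as mean ± SD of one to three independent experiments.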

PBMC [5] = test: Cellular uptake in PHA/IL-2-stimulated human PBMC at 1 uM assessed as TFV-diphosphate level after 24 hrs by MS/MS analysis; assay type: ADME, cell-based; in short: as §1
[6] = system: Human immunodeficiency virus 1; test: Antiviral activity against HIV1 1617-1 harboring reverse transcriptase 69K/70G/75I/77L/116Y/151M/184V mutant gene infected in human PBMC by ELISA; assay type: functional, organism-based; settings: Human immunodeficiency virus 1, 1617-1; in short: as §3
HepG2 = test: Cytotoxicity against human HepG2 cells after 24 hrs by XTT assay; assay type: cell-based; settings: hepg2, 24 h; in short: as §2
[7] = system: Human immunodeficiency virus 1; test: Antiviral activity against HIV1 52534-2 harboring reverse transcriptase 41L//74V/210W/215Y/184V/69SSS mutant gene infected in human PBMC by ELISA; assay type: functional, organism-based; settings: Human immunodeficiency virus 1, 52534-2; in short: as §3
HeLa = test: Cytotoxicity against human HeLa cells after 24 hrs by XTT assay; assay type: cell-based; in short: as §2
[8] = Cytotoxicity against human dendritic cells after 24 hrs by XTT assay; assay type: cell-based; in short: as §2
[9] = system: Human immunodeficiency virus 1; test: Antiviral activity against HIV1 4755-5 harboring reverse transcriptase 41L/44D/67N/69D/118I/210W/215Y/184V mutant gene infected in human PBMC by ELISA; assay type: functional, organism-based; settings: Human immunodeficiency virus 1, 4755-5; in short: as §3
[10] = system: Human immunodeficiency virus 1; test: Antiviral activity against HIV1 subtype D isolate 92UG024 infected in human PBMC after 48 to 72 hrs by MTS assay; assay type: functional, organism-based; settings: Human immunodeficiency virus 1, isolate 92UG024
In short: (§4)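 Fresh donor PBMCs, HIV- and HBV-seronegative, were stimulated with 4 μg/ml PHA for 48 to 72 h and kept on 20 U/ml rhIL-2. Cells pooled from at least two donors were seeded at 5 × 10^4 per well and infected at MOI ~0.1. Nine compound concentrations were run in triplicate wells for 7 days.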

[11] = system: Human immunodeficiency virus 1; test: Antiviral activity against HIV1 subtype A isolate 92UG029 infected in human MDM […] by MTS assay; assay type: functional, organism-based; settings: Human immunodeficiency virus 1, isolate 92UG029
[12] = system: Human immunodeficiency virus 1; test: Antiviral activity against HIV1 subtype E isolate CMU06 infected in human PBMC after 48 to 72 hrs by MTS assay; assay type: functional, organism-based; settings: Human immunodeficiency virus 1, isolate CMU06; in short: as §4
[13] = system: Human immunodeficiency virus 1; test: Antiviral activity against HIV1 subtype E isolate 93TH073 infected in human PBMC after 48 to 72 hrs by MTS assay; assay type: functional, organism-based; settings: Human immunodeficiency virus 1, isolate 93TH073; in short: as §4
[14] = system: Human immunodeficiency virus 1; test: Antiviral activity against HIV1 subtype F isolate 93BR019 infected in human PBMC after 48 to 72 hrs by MTS assay; assay type: functional, organism-based; settings: Human immunodeficiency virus 1, isolate 93BR019; in short: as §4
[15] = system: Human immunodeficiency virus 1; test: Antiviral activity against HIV1 subtype G isolate G3 infected in human PBMC after 48 to 72 hrs by MTS assay; assay type: functional, organism-based; settings: Human immunodeficiency virus 1, isolate G3; in short: as §4
[16] = system: Human immunodeficiency virus 1; test: Antiviral activity against HIV1 subtype G isolate RU132 infected in human PBMC after 48 to 72 hrs by MTS assay; assay type: functional, organism-based; settings: Human immunodeficiency virus 1, isolate RU132; in short: as §4
[17] = system: Human immunodeficiency virus 1; test: Antiviral activity against HIV1 subtype A isolate 92UG037 infected in human MDM […] by MTS assay; assay type: functional, organism-based; settings: Human immunodeficiency virus 1, isolate 92UG037
[18] = system: Human immunodeficiency virus 2; test: Antiviral activity against HIV2 isolate CDC310342 infected in human PBMC after 48 to 72 hrs by MTS assay; assay type: functional, organism-based; settings: Human immunodeficiency virus 2, isolate CDC310342; in short: as §4
[19] = system: Human immunodeficiency virus 1; test: Antiviral activity against HIV1 subtype F isolate 93BR020 infected in human PBMC after 48 to 72 hrs by MTS assay; assay type: functional, organism-based; settings: Human immunodeficiency virus 1, isolate 93BR020; in short: as §4
[20] = system: Human immunodeficiency virus 1; test: Antiviral activity against HIV1 subtype D isolate 92UG046 infected in human PBMC after 48 to 72 hrs by MTS assay; assay type: functional, organism-based; settings: Human immunodeficiency virus 1, isolate 92UG046; in short: as §4
[21] = system: Human immunodeficiency virus 2; test: Antiviral activity against HIV2 isolate CDC310319 infected in human PBMC after 48 to 72 hrs by MTS assay; assay type: functional, organism-based; settings: Human immunodeficiency virus 2, isolate CDC310319; in short: as §4
[22] = system: Human immunodeficiency virus 1; test: Antiviral activity against HIV1 subtype A isolate 92RW009 infected in human PBMC after 48 to 72 hrs by MTS assay; assay type: functional, organism-based; settings: Human immunodeficiency virus 1, isolate 92RW009; in short: as §4
[23] = system: Human immunodeficiency virus 1; test: Antiviral activity against HIV1 subtype G isolate JV1083 infected in human PBMC after 48 to 72 hrs by MTS assay; settings: Human immunodeficiency virus 1, isolate JV1083
[24] = system: Human immunodeficiency virus 1; test: Antiviral activity against HIV1 subtype D isolate 92UG001 infected in human PBMC after 48 to 72 hrs by MTS assay; assay type: functional, organism-based; settings: Human immunodeficiency virus 1, isolate 92UG001; in short: as §4
[25] = system: Human immunodeficiency virus 1; test: Antiviral activity against HIV1 subtype C isolate 92BR025 infected in human PBMC after 48 to 72 hrs by MTS assay; assay type: functional, organism-based; settings: Human immunodeficiency virus 1, isolate 92BR025; in short: as §4
[26] = system: Human immunodeficiency virus 1; test: Antiviral activity against HIV1 subtype F isolate 93BR029 infected in human PBMC after 48 to 72 hrs by MTS assay; assay type: functional, organism-based; settings: Human immunodeficiency virus 1, isolate 93BR029; in short: as §4
[27] = system: Human immunodeficiency virus 1; test: Antiviral activity against HIV1 subtype E isolate CMU08 infected in human PBMC after 48 to 72 hrs by MTS assay; assay type: functional, organism-based; settings: Human immunodeficiency virus 1, isolate CMU08; in short: as §4

Structure (SMILES)	Drug uptake (PBMC [1])	Activity [2]	Activity (PBMC [3])	EC50 [4]	Drug uptake (PBMC [5])	EC50 [6]	Activity (HepG2)	EC50 [7]	Activity (HeLa)	Activity [8]	EC50 [9]	EC50 [10]	EC50 [11]	EC50 [12]	EC50 [13]	EC50 [14]	EC50 [15]	EC50 [16]	EC50 [17]	EC50 [18]	other results
C[C@H](Cn1cnc2c(N)ncnc21)OCP(=O)(O)O [TENOFOVIR ANHYDROUS]	0.22 pmol/10^6 cells	Non-toxic	Non-toxic	> 8500 nM	0.05 pmol/10^6 cells	> 6500 nM	Non-toxic	> 6500 nM	Non-toxic	Non-toxic	5400 nM	–	–	–	–	–	–	–	–	–	–
CCCCCCCCCCCCCCCCOCCCOP(=O)(O)CO[C@H](C)Cn1cnc2c(N)ncnc21 [TENOFOVIR EXALIDEX]	5.5 pmol/10^6 cells	Non-toxic	Non-toxic	19 nM	1.7 pmol/10^6 cells	5 nM	Non-toxic	9 nM	Non-toxic	Non-toxic	3.1 nM	2.1 nM	1.3 nM	2.3 nM	2.3 nM	2.7 nM	2.2 nM	2.2 nM	1.3 nM	3.5 nM	EC50 [19]: 2.7 nM; EC50 [20]: 2.1 nM; EC50 [21]: 3.5 nM; EC50 [22]: 3.3 nM; EC50 [23]: 2.2 nM; EC50 [24]: 2.1 nM; EC50 [25]: 2.8 nM; EC50 [26]: 2.7 nM; EC50 [27]: 2.3 nM
Cc1cn([C@H]2C[C@H](N=[N+]=[N-])[C@@H](CO)O2)c(=O)[nH]c1=O [ZIDOVUDINE]	–	–	–	3000 nM	–	> 340 nM	–	350 nM	–	–	100 nM	6.3 nM	1.2 nM	5.5 nM	5.5 nM	9.6 nM	4.7 nM	4.7 nM	1.3 nM	9.3 nM	EC50 [19]: 9.6 nM; EC50 [20]: 6.3 nM; EC50 [21]: 9.3 nM; EC50 [22]: 14 nM; EC50 [23]: 4.7 nM; EC50 [24]: 6.3 nM; EC50 [25]: 4.9 nM; EC50 [26]: 9.6 nM; EC50 [27]: 5.5 nM
